ChEMBL document CHEMBL4411328, “Synthesis and Structural/Functional Characterization of Selective M14 Metallocarboxypeptidase Inhibitors Based on Phosphinic Pseudopeptide Scaffold: Implications on the Design of Specific Optical Probes” (J Med Chem, 2019)
The source made the active and inactive calls. No cut-off for these calls is given here.

Assays:
Carboxypeptidase A1 = molecular target: T1, Carboxypeptidase A1 (Homo sapiens, UniProt P15085); test: Inhibition of human CPA1 using AAFP as substrate preincubated for 45 mins to 2 hrs measured at 30 sec intervals for 15 mins by UV/vis-spectrophotometry
T1 sequence (P15085 whole entry): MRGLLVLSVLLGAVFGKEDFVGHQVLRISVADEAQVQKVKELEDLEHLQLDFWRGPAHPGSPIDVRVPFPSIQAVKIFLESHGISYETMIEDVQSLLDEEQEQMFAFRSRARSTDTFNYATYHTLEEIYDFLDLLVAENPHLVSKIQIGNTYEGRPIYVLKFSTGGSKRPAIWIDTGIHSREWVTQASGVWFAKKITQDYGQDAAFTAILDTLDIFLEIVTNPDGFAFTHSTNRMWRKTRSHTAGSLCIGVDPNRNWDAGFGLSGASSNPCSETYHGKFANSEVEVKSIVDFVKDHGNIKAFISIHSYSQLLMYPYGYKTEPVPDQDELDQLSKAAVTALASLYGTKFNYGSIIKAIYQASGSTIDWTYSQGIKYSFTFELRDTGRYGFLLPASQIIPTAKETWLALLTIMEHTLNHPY
Method in brief: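 hCPA1 was used at 1.0x10-8 M with AAFP substrate at 1.0x10-4 M, read at 355 nm. Enzyme and inhibitor were preincubated 45 min at 37 °C before substrate was added. Initial velocities were read every 30 sec for 15 min, in triplicate. Apparent Ki came from a fit to the tight-binding equation.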

Carboxypeptidase A2 = molecular target: T2, Carboxypeptidase A2 (Homo sapiens, UniProt P48052); test: Inhibition of human CPA2 using AAFP as substrate preincubated for 45 mins to 2 hrs measured at 30 sec intervals for 15 mins by UV/vis-spectrophotometry
T2 sequence (P48052 whole entry): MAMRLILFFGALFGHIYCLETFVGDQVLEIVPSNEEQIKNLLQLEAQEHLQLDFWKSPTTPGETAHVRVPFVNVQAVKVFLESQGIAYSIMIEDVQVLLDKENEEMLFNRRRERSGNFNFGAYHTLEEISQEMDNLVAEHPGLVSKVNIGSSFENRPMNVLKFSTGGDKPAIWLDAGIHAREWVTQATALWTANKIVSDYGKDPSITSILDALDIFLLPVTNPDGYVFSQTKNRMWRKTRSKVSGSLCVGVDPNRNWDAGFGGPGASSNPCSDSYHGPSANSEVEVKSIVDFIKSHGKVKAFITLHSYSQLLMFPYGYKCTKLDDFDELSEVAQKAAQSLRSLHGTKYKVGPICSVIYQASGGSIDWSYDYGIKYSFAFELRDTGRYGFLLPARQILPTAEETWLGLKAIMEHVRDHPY
Method in brief: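 hCPA2 was used at 3.0x10-8 M with AAFP substrate at 1.0x10-4 M, read at 355 nm, in 20 mM Tris-HCl pH 7.5, 500 mM NaCl, 1% DMSO, 0.05% Brij-35. After a 45 min preincubation at 37 °C, initial rates were followed at 30 sec intervals for 15 min, in triplicate. Kiapp was fitted by the tight-binding equation.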

Carboxypeptidase A4 = molecular target: T3, Carboxypeptidase A4 (Homo sapiens, UniProt Q9UI42); test: Inhibition of human CPA4 using AAFP as substrate preincubated for 45 mins to 2 hrs measured at 30 sec intervals for 15 mins by UV/vis-spectrophotometry
T3 sequence (Q9UI42 whole entry): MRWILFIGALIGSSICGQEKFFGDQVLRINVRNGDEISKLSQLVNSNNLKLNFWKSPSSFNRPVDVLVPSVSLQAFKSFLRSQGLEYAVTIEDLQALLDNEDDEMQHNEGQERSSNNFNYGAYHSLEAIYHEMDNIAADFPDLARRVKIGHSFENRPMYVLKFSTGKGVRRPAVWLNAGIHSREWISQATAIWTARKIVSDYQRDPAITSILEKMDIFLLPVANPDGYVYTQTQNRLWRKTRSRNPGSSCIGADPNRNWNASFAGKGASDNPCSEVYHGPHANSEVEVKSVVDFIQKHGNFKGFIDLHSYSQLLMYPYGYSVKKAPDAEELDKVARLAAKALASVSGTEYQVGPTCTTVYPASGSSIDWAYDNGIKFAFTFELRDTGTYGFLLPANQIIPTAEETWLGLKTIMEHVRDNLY
Method in brief: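 Enzyme was hCPA4 at 4.3x10-8 M, with 1.0x10-4 M AAFP and detection at 355 nm. Inhibitor and enzyme were preincubated 45 min at 37 °C, then initial velocities were taken over 15 min (30 sec reads), in triplicate. Kiapp was obtained from the tight-binding fit.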

Carboxypeptidase B = Carboxypeptidase B (Homo sapiens, UniProt P15086); test: Inhibition of human CPB1 using AAFA as substrate preincubated for 45 mins to 2 hrs measured at 30 sec intervals for 15 mins by UV/vis-spectrophotometry
Method in brief: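 hCPB1 was used at 6.0x10-9 M with 1.0x10-4 M AAFA, read at 355 nm. After 45 min preincubation with inhibitor at 37 °C, residual activity at varied inhibitor concentrations was followed for 15 min at 30 sec intervals, in triplicate. Kiapp was fitted with the tight-binding equation.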

[1] = molecular target: T4, Carboxypeptidase D (Homo sapiens) (UniProt O75976); test: Inhibition of human CPD at 1 nM to 1 mM using AAFA as substrate preincubated for 45 mins to 2 hrs measured at 30 sec intervals for 15 mins by UV/vis-spectrophotometry
T4 sequence (whole entry): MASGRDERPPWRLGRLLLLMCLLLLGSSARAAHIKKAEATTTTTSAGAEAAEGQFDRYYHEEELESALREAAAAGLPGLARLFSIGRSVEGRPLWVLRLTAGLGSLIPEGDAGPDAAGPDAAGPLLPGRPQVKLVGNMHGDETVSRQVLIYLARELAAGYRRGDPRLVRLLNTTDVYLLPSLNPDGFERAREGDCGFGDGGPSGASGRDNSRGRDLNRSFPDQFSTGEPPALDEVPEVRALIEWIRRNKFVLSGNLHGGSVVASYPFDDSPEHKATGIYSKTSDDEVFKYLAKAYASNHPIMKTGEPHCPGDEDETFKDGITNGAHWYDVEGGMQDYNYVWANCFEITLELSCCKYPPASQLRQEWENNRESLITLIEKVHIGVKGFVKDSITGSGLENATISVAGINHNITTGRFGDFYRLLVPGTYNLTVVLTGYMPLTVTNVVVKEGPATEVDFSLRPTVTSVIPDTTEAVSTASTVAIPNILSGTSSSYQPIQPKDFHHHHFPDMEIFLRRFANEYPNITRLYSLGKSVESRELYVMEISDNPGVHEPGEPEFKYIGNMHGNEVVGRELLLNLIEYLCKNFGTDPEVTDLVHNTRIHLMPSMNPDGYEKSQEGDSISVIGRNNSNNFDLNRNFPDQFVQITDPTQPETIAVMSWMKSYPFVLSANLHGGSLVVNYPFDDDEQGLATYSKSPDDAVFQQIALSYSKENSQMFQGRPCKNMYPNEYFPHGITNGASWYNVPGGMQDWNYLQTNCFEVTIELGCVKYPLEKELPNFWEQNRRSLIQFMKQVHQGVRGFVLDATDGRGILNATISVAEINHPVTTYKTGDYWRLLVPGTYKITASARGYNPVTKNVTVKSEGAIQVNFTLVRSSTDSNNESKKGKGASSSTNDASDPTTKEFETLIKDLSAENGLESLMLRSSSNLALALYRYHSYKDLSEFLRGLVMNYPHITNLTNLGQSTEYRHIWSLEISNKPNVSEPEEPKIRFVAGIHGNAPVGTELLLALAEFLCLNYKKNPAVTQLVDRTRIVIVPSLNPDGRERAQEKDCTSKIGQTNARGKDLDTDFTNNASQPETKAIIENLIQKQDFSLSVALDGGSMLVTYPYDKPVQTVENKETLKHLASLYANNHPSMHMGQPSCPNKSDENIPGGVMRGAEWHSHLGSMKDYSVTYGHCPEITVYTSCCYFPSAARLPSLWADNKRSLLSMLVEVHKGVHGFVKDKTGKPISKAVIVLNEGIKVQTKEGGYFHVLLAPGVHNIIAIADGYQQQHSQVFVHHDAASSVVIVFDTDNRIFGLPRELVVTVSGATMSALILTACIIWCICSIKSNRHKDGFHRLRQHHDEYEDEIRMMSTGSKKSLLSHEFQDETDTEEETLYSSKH
Method in brief: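 hCPD was used at 2.0x10-8 M with AAFA substrate at 1.0x10-4 M, monitored at 355 nm. Buffer was 20 mM Tris-HCl pH 7.5, 100 mM NaCl, 1% DMSO, 0.05% Brij-35. Preincubation was 45 min at 37 °C. Residual activity at a range of inhibitor concentrations was measured from initial rates (30 sec reads, 15 min), in triplicate. Kiapp came from the tight-binding fit.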

Chain of Carboxypeptidase B (P15086 whole entry): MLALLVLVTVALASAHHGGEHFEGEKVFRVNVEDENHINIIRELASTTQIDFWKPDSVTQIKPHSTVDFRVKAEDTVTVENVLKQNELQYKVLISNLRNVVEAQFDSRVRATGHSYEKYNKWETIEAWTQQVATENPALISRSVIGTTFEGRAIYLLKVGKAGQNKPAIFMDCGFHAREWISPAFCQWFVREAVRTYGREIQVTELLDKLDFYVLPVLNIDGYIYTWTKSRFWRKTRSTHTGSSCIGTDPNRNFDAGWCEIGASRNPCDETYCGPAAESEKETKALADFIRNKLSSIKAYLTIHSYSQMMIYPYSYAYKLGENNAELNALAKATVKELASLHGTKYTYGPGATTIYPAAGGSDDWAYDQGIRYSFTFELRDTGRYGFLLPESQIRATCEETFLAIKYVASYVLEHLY

- Ki (Carboxypeptidase A1): 0.04 nM
- Ki (Carboxypeptidase A2): 1 nM
- Ki (Carboxypeptidase A4): 0.39 nM
- Ki (Carboxypeptidase B): 0.12 nM
- inhibition [1]: inactive
SMILES: CC(=O)N[C@@H](CC(C)C)C(=O)N[C@@H](Cc1ccccc1)P(=O)(O)C[C@@H](Cc1ccccc1)C(=O)O
